# In publication PMC4475676 (Biochemistry, 2015):
# What was measured:
# [1] = system: peptide substrate; experiment: ZZ-exchange NMR catalytic efficiency; format: biochemical
# Procedure, shortened: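 ZZ-exchange NMR used 1 mM 15N-labeled peptide with unlabeled enzyme, 20 μM at 0–20 °C or 1 μM at 30–45 °C. kex_eff came from time-dependent cross-peak build-up, with fit errors from a single experiment. Catalytic-Arg mutants used 100 μM protein at 30 °C with a 0.768 s mixing time. For these, the cis-peak to cross-peak intensity ratio stood in for turnover.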
# [2] = system: peptide substrate; experiment: NMR titration binding affinity
# Procedure, shortened: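 500 μM 15N-labeled wild-type or mutant protein titrated with 0, 0.1, 0.2, 0.5, 1 and 2 mM peptide. 15N HSQC recorded at 900 MHz. Shift changes of perturbed peaks were fit individually to a quadratic single-site binding equation. Peaks fitting with r² > 0.99 (fast exchange) were then fit globally for one KD per protein. Protein and peptide were in 50 mM Na2HPO4, 1 mM DTT, 1 mM EDTA, pH 6.5.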
# [3] = denatures entirely; cited from earlier work
# [4] = system: CypA; conditions: cited from earlier work
# [5] = system: GeoCyp; conditions: cited from earlier work
substance,measurement,setting,value
"CypA^A103R: CypA swap mutant, Ala 103 to Arg",effect of swap mutation on catalytic efficiency,"[1]; relative to wild type, ZZ-exchange, 20 μM protein",less
same,effect of swap mutation on peptide binding,"[2]; relative to wild type, NMR titration",strengthened
CypA^R55A: CypA with mutation of the catalytic arginine Arg 55 to alanine,catalysis after mutation of catalytic arginine,"[1]; 100 μM protein, 1 mM peptide, 30 °C","nearly, but not entirely, ablates catalysis"
"CypA^WT: prototypical human cyclophilin A, mesophilic peptidyl-prolyl isomerase",turnover at 45 °C compared between CypA and GeoCyp,"[1]; 45 °C, 1 μM protein, 1 mM peptide",comparable rate
same,Tm / denaturation temperature,[3],51 °C
same,temperature dependence of binding affinity for the peptide,[2],highly temperature-dependent
GSFGPDLRAGD [peptide substrate],isomerization of G-P peptide bond by CypA,[4],readily isomerized
same,isomerization of G-P peptide bond by GeoCyp,[5],readily isomerized
